Compound activity from PubChem.
The list is not random: actives were taken first. Their share in the collection is about 9.6%.
HCT116 bCat-KO = beta-catenin-lacking colon tumor cell growth suppression; AID 818; hit rate 1.5% among 140,000; viability, % at 10 µM; HCT116 beta-catenin knockout viability, CellTiter-Glo, 60 h; active compounds read low;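 active = viability at or under a set limit, the compound median less 4 SD, cut at about 6% in these data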
TNAP act hiacc = increases human TNAP activity under high phosphate acceptor concentration; P05186; purified TNAP, CDP-star luminescence, 1 M DEA, 30 min; active compounds read high; 0 = EDTA background, 1 = DMSO-only activity; activation factor at 20 µM; 200,000 tested, under 10 active; AID 1136;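 active = activation factor at least 2 at 20 µM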
Target sequence (P05186 whole entry, looked up): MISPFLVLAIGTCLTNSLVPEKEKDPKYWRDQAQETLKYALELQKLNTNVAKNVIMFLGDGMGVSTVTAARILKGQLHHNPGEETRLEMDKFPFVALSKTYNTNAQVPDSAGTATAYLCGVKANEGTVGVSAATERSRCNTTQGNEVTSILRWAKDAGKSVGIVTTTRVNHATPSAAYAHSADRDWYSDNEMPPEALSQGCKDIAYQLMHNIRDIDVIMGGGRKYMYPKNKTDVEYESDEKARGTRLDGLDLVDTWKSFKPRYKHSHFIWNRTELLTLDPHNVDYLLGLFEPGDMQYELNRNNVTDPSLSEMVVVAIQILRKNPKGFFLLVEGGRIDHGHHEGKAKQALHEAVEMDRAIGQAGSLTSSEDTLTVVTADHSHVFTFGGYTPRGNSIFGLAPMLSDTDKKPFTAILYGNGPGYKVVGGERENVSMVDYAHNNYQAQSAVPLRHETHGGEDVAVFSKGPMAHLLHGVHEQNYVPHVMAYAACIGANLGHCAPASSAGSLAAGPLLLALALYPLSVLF
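system = human TNAP | amount = enzyme diluted 1/800 final | reagent = 100 µM CDP-star substrate | signal = luminescent substrate turnover signal | dosing = one dose, 20 µM | benchmarks = EDTA negative control, DMSO positive control | measure = activation factor | timing = 30 min reaction, room temperature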
HCT116 PTEN-null = PTEN-deleted cell growth suppression | AID 827 | viability, % at 10 µM | HCT116 PTEN-null viability, CellTiter-Glo, 60 h; active compounds read low | hit rate 1.2% among 140,000;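 active = viability at or below a set limit, 4 SD under the median of all tested compounds, cut at about 3.7% in these data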;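 also: PTEN knockout HCT116 line with beta catenin targeted HCT116 as companion control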
Lmaj promast = reduces viability of Leishmania major promastigotes. resazurin fluorescence viability. inhibition, % at 10 µM. hit rate 9% among 200,000. AID 1063; in the data active = inhibition above about 50%;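 also: promastigotes grown with compound for 44 hours at 28 °C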
TNAP inh hiacc = blocks human TNAP under high phosphate acceptor concentration; P05186; purified TNAP, CDP-star luminescence, 1 M DEA; AID 1135; hit rate 0.03% among 200,000; inhibition, % at 20 µM;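 active = over 50% inhibition of tissue-nonspecific alkaline phosphatase at 20 µM in the single-dose screen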
TNAP inh noacc = blocks human TNAP activity with no phosphate acceptor present. inhibition, % at 20 µM. AID 1012. P05186. hit rate 0.26% among 200,000. purified TNAP, CDP-star luminescence, 30 min;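 active = tissue-nonspecific alkaline phosphatase inhibition above about 50% at 20 µM in the single-dose screen, limit read from the data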
Each line names hits and unclear results; the compound was inactive in the other large screens.

O=C(CCSc1ccccc1)Nc1nnc(-c2cccs2)o1	none (no result: HCT116 bCat-KO, HCT116 PTEN-null)
CCc1cccc(OCCCn2ccnc2)c1	Lmaj promast 94.8
CN(C)CC(O)COC(c1ccc(Cl)cc1)c1ccc(Cl)cc1 (centres undefined)	Lmaj promast 99 (no result: HCT116 bCat-KO, HCT116 PTEN-null)
Oc1ccccc1-c1nc(NCc2ccco2)c2ccccc2n1	none
Cn1c(N)c(C(=O)COC(=O)c2cc(C3CC3)nc3ccccc23)c(=O)n(Cc2ccccc2)c1=O	none
O=C1NC(c2ccccc2)Nc2c1sc(=S)n2-c1ccccc1 (centres undefined)	none (no result: HCT116 bCat-KO, HCT116 PTEN-null)
Cc1ccc(CNc2ccc(N3C(=O)CC(C)C3=O)cc2[N+](=O)[O-])cc1 (centres undefined)	none
CCOC(=O)N1CCN(CC(O)COCc2ccc(OC)c(OC)c2)CC1 (centres undefined)	none
COc1ccc(CN2CCN(c3ccccn3)CC2)cc1OCc1ccccc1	Lmaj promast 72
O=C(NC(=S)Nc1ccc2c(c1)OCO2)c1ccc(Cl)cc1	HCT116 bCat-KO 0.2
COc1ccc(-c2nc(NC(=O)CCNC(=O)c3ccco3)sc2C)cc1	none (no result: HCT116 bCat-KO, HCT116 PTEN-null)
COc1ccc(NC(=O)CCSc2ccc(C)cc2)cc1S(=O)(=O)Nc1ccccc1Cl	Lmaj promast 88
Nc1cc([N+](=O)[O-])ccc1O	Lmaj promast 98
COc1ccc(Nc2nc(NCc3ccco3)nc(N/N=C/c3ccccc3)n2)cc1	none
CCCCn1c(SCC(=O)c2ccc(O)c(O)c2)nc2ccsc2c1=O	TNAP inh noacc 96.5
COc1ccccc1N(CC(O)Cn1c2ccccc2c2ccccc21)S(=O)(=O)c1ccccc1 (centres undefined)	Lmaj promast 54
OCCCCCN=c1cc(-c2ccccc2)oc2ccc(Cl)cc12	Lmaj promast 95
COc1ccccc1NC(=O)/C=C1\SCC(=O)N1C	Lmaj promast 100 (no result: HCT116 bCat-KO, HCT116 PTEN-null)
Cc1ccc(N2CCN(CC(O)COC3CCCCC3)CC2)cc1 (centres undefined)	Lmaj promast 97
CCC(C)c1ccc(NC(=S)NC(C)C2CCCO2)cc1 (centres undefined)	none (no result: HCT116 bCat-KO, HCT116 PTEN-null)
Cc1cc(C)nc(NS(=O)(=O)c2ccc(NC(=O)c3cc(-c4ccccc4)nc4ccccc34)cc2)n1	Lmaj promast 66.9
O=C(COC(=O)c1cccnc1Cl)NCCC1=CCCCC1	none (no result: HCT116 bCat-KO, HCT116 PTEN-null)
Cn1nnnc1SCC(=O)Nc1ccccc1C(N)=O	none (no result: HCT116 bCat-KO, HCT116 PTEN-null)
O=c1oc2ccccc2c(N2CCOCC2)c1[N+](=O)[O-]	none (no result: HCT116 bCat-KO, HCT116 PTEN-null)
CCCC/C(C)=N\NC(=O)CNS(=O)(=O)c1ccc([N+](=O)[O-])cc1	HCT116 bCat-KO 0.5, HCT116 PTEN-null 0.4
COc1ccc(NC(=O)c2cc(-c3cc(C)cc(C)c3O)n[nH]2)cc1Cl	Lmaj promast 100
O=[N+]([O-])c1ccc(OCCCCN2CCCCC2)cc1	Lmaj promast 88.7
CN(C)CCCN(C(=O)c1ccc2c(c1)CCCC2)c1nc2ccc(Cl)cc2s1	HCT116 bCat-KO 3.6, HCT116 PTEN-null 2.7, Lmaj promast 79
COc1cccc(-n2nnc3c(=O)n(CC(=O)N4CCC(C)CC4)cnc32)c1	none
CS(=O)(=O)Nc1ccc(C2=NN(C(=O)c3ccco3)C(c3ccccc3)C2)cc1 (centres undefined)	Lmaj promast 67.8
CCc1ccc2c(c1)C(c1ccncc1)=NNC(c1ccccc1)=N2	Lmaj promast 55 (no result: HCT116 bCat-KO, HCT116 PTEN-null)
COc1ccccc1NC(=O)C/C(C)=N/NC(=O)COc1c(Br)cc(Br)cc1OC	none (no result: HCT116 bCat-KO, HCT116 PTEN-null)
CCNc1nc(C)nc2c1oc1ccccc12	none
Cc1ccc(-c2nnc(SCC(=O)N3CCOCC3)nc2-c2ccc(C)cc2)cc1	Lmaj promast 98.5
CCC(C)(C)C(=O)Nc1cccc(Cl)c1C	none (no result: HCT116 bCat-KO, HCT116 PTEN-null)
Cn1c(CN2CCN(C(=O)c3ccc(F)cc3)CC2)nc2cc([N+](=O)[O-])ccc21	Lmaj promast 64
CCOc1ccc(C2=Nn3c(nnc3-c3ccccc3OC)SC2)cc1	none
COc1cc(NC(=O)CCCc2c[nH]c3ccccc23)cc(OC)c1	none
COc1ccc(N2CCN(C(=O)c3ccc(C)cc3)CC2)c([N+](=O)[O-])c1	Lmaj promast 54.0
Cc1cc2oc(=O)cc(CN3CCN(S(=O)(=O)c4cccs4)CC3)c2cc1C	Lmaj promast 81
Cc1ccc2cc(C(c3nnnn3Cc3ccccc3)N3CCN(c4ccccc4)CC3)c(=O)[nH]c2c1 (centres undefined)	Lmaj promast 93
CC1Oc2ccccc2N(CC(=O)NCCc2ccccc2)C1=O (centres undefined)	none
Cc1cc(Oc2ccc(Br)cc2)nc(SCC(=O)c2ccccc2)n1	none
c1ccc(Cn2nnc3c(N4CCN(Cc5ccc6c(c5)OCO6)CC4)ncnc32)cc1	none
Cc1n[nH]c(C)c1S(=O)(=O)N(CC(=O)Nc1ccc2c(c1)OCCO2)c1ccc(C(C)C)cc1	Lmaj promast 56.4
COCCNC(=O)C(OC(=O)C1=Cc2ccccc2OC1)C(C)C (centres undefined)	none (no result: HCT116 bCat-KO, HCT116 PTEN-null)
O=C(COC(=O)C1CC2C=CC1C2)Nc1ccccc1F (centres undefined)	none (no result: HCT116 bCat-KO, HCT116 PTEN-null)
CCc1nc(NCc2ccc3c(c2)OCO3)c2oc3ccccc3c2n1	Lmaj promast 72
CCN1CCCC1CNC(=O)C1CCN(Cc2nc(-c3cccc(Br)c3)oc2C)CC1 (centres undefined)	HCT116 bCat-KO 4.7, Lmaj promast 98.7
C/C(=N\N1C(=O)c2ccccc2NC1c1ccco1)c1ccccc1O (centres undefined)	Lmaj promast 90 (no result: HCT116 bCat-KO, HCT116 PTEN-null)
Brc1cccc(/C=N/Nc2nc(N3CCCCC3)nc(N3CCCCC3)n2)c1	Lmaj promast 52 (no result: HCT116 bCat-KO, HCT116 PTEN-null)
CC(=O)Nc1ccc(/C=N/NC(=S)NC(C)C)cc1	none (no result: HCT116 bCat-KO, HCT116 PTEN-null)
O=C(c1ccc(Cn2c(=O)[nH]c3ccsc3c2=O)cc1)N1CCN(c2ccccc2)CC1	none (no result: HCT116 bCat-KO, HCT116 PTEN-null)
Cc1cccc2cc(CN(Cc3ccccc3)C(=S)NCCCN(C)C)c(=O)[nH]c12	Lmaj promast 78 (no result: HCT116 bCat-KO, HCT116 PTEN-null)
O=C(CN(CCO)c1ccccc1)Nc1ccc(Cl)c(S(=O)(=O)N2CCOCC2)c1	none (no result: HCT116 bCat-KO, HCT116 PTEN-null)
CCCC(C)C(=O)Nc1nc(C)c(-c2csc(Nc3cc(Cl)ccc3C)n2)s1 (centres undefined)	Lmaj promast 91
CCS(=O)(=O)Nc1ccc(C2=NN(C(=O)c3ccco3)C(c3ccc(C)cc3)C2)cc1 (centres undefined)	Lmaj promast 73.9
O=C1c2ccccc2C2=Nc3ccccc3SC(c3ccc(Cl)cc3)C12 (centres undefined)	HCT116 bCat-KO 3.7, HCT116 PTEN-null 3.3, Lmaj promast 99
CSc1ccc(/C=C(/NC(=O)c2ccc(C)cc2)C(=O)Nc2cccc(F)c2)cc1	none
CCC(CO)n1c(SCc2cc([N+](=O)[O-])cc3c2OCOC3)nc2ccccc2c1=O (centres undefined)	Lmaj promast 81
COc1cc(C)nc(NCc2ccccc2)n1	none
